What follows are compounds tested on Canis familiaris (assay: Inhibition of histamine stimulated gastric acid secretion in adult mongrel dogs at dose 5 mg/kg given intravenously). Conditions: Canis lupus familiaris, Stomach, route intravenous.
Format: functional
Summary of the method: (§1)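 Dogs with Heidenhain pouches, 12–18 kg, fasted 18 h. Compound given iv in 3 mL or by gavage in 5 mL of 0.4% methylcellulose/saline, 1 h after infusion start. 30-min collections titrated. Summed 3-h AO against the same dog's control AO gives % inhibition. Usually one dog per compound.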

In order of rising inhibition in vivo at 5 mg/kg:
1. Cc1nc2c(OCc3ccccc3)cccn2c1CC(=S)N(C)C  0%
2. Cc1nc2ccc(CCc3ccccc3)cn2c1CC#N  0%
3. CCSCc1c(C)nc2c(OCc3ccccc3)cccn12  0%
4. C/N=C(/S)Cc1c(C)nc2c(OCc3ccccc3)cccn12  0%
5. Cc1nc2c(OCc3ccccc3)cccn2c1C(C)(C)C#N  0%
6. c1ccc(COc2cccn3c4c(nc23)CCC4)cc1  0%
7. Cc1nc2c(OCc3ccccc3)cccn2c1CS(C)(=O)=O  0%
8. Cc1nc2c(Oc3ccccc3)cccn2c1CC#N  0%
9. Cc1nc2c(O)cccn2c1CC#N  0%
10. Cc1nc2c(OCc3ccccc3)cccn2c1CC(=N)N  0%
11. N#CCc1c(C(F)(F)F)nc2c(OCc3ccccc3)cccn12  0%
12. Cc1nc2c(OCc3ccccc3)cccn2c1C(N)=O  2%
13. Cc1nc2c(S(=O)(=O)Cc3ccccc3)cccn2c1CC#N  6%
14. Cc1nc2c(OCc3cccnc3)cccn2c1CC#N  8%
15. CSCc1c(C)nc2c(OCc3ccccc3)cccn12  8%
16. CC(=O)c1c(C)nc2c(OCc3ccccc3)cccn12  9%
17. CNC(=O)Cc1c(C)nc2c(OCc3ccccc3)cccn12  14%
18. COC(=O)Cc1c(C)nc2c(OCc3ccccc3)cccn12  16%
19. Cc1nc2c(OCc3ccccc3)cccn2c1C[S+](C)[O-] (configuration not stated)  18%
20. Cc1nc2c(OCc3ccccc3)cccn2c1CCC#N  20%
21. Cc1nc2c(OCc3ccccc3)cccn2c1CC(=O)O  24%
22. Cc1nc2c([S+]([O-])Cc3ccccc3)cccn2c1CC#N (configuration not stated)  26%
23. Cc1nc2c(OCc3ccccn3)cccn2c1CC#N  29%
24. Cc1nc2c(OCc3ccncc3)cccn2c1CC#N  36%

Species: Rattus norvegicus
Assay: Oral gastric cytoprotective activity in the rat against ethanol-induced lesions
Format: functional
Conditions: Stomach
Summary of the method: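 Rats fasted and water-deprived for 20 h. Compound given orally, 1–30 mg/kg in 0.4% methylcellulose/saline, 30 min before 1 mL absolute ethanol po. Killed 1 h after ethanol. Linear hemorrhagic lesion lengths totalled per stomach, expressed as group mean. ED50 by linear regression.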

In order of falling ED50:
1. Cc1nc2c(S(=O)(=O)Cc3ccccc3)cccn2c1CC#N  16 mg/kg
2. Cc1nc2c(OCc3ccccc3)cccn2c1C(C)(C)C#N  12.3 mg/kg
3. Cc1nc2c(OCc3cccnc3)cccn2c1CC#N  7.4 mg/kg
4. Cc1nc2c([S+]([O-])Cc3ccccc3)cccn2c1CC#N (configuration not stated)  5 mg/kg
5. Cc1nc2c(Oc3ccccc3)cccn2c1CC#N  3.4 mg/kg
6. Cc1nc2cc(CCc3ccccc3)ccn2c1CC#N  3 mg/kg
7. Cc1nc2ccc(CCc3ccccc3)cn2c1CC#N  2.7 mg/kg
8. Cc1nc2c(OCc3ccncc3)cccn2c1CC#N  2.6 mg/kg
9. Cc1nc2c(OCc3ccccn3)cccn2c1CC#N  2.4 mg/kg
10. CCc1c(C)nc2c(OCc3ccccc3)cccn12  2 mg/kg
11. Cc1nc2c(OCc3ccccc3)cccn2c1CCC#N  1.5 mg/kg

These compounds were tested on Canis familiaris (assay: Inhibition of histamine stimulated gastric acid secretion in adult mongrel dogs at dose 2 mg/kg given intravenously). Conditions: Canis lupus familiaris, Stomach, route intravenous.
Format: functional
Summary of the method: as §1

In order of falling inhibition in vivo at 2 mg/kg:
1. CCc1c(C)nc2c(OCc3ccccc3)cccn12  37%
2. Cc1nc2cc(CCc3ccccc3)ccn2c1CC#N  26%
3. Cc1nc2c(C[S+]([O-])c3ccccc3)cccn2c1C (configuration not stated)  0%

What follows are compounds tested on Rattus norvegicus (assay: Gastric antisecretory activity in the pylorus-ligated rat and the reduction in acid output was measured after 4 hr by intraperitoneal (ip) administration of 40 mg/kg dose.). Conditions: not given.
Format: functional
Summary of the method: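 Male Charles River CD rats, 150–200 g, fasted 24 h. Pylorus ligated under Brevital anesthesia. 40 mg/kg given ip in 2.5% Tween 80 at ligation. Stomach contents collected at 4 h and titrated with 0.1 N NaOH to pH 7.0. % inhibition from mean AO, 6 treated vs 8 control rats. Student's t test.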

In order of rising inhibition in vivo at 40 mg/kg:
1. Cc1nc2c(OCc3ccccc3)cccn2c1C[S+](C)[O-] (configuration not stated)  0%
2. Cc1nc2c(O)cccn2c1CC#N  0%
3. N#CCc1c(C(F)(F)F)nc2c(OCc3ccccc3)cccn12  0%
4. Cc1nc2c(OCc3ccc(S(C)(=O)=O)cc3)cccn2c1CC#N  2%
5. C/N=C(/S)Cc1c(C)nc2c(OCc3ccccc3)cccn12  7%
6. Cc1nc2ccc(CCc3ccccc3)cn2c1CC#N  8%
7. Cc1nc2c(S(=O)(=O)Cc3ccccc3)cccn2c1CC#N  9%
8. Cc1nc2cc(CCc3ccccc3)ccn2c1CC#N  11%
9. Cc1nc2c(OCc3ccccc3)cccn2c1CC(=O)O  12%
10. Cc1nc2c(OCc3ccccc3)cccn2c1CC(=S)N(C)C  21%
11. CCOC(=O)c1c(C)nc2c(OCc3ccccc3)cccn12  22%
12. COC(=O)Cc1c(C)nc2c(OCc3ccccc3)cccn12  23%
13. Cc1nc2c(Oc3ccccc3)cccn2c1CC#N  24%
14. CNC(=O)Cc1c(C)nc2c(OCc3ccccc3)cccn12  24%
15. c1ccc(COc2cccn3c4c(nc23)CCC4)cc1  26%
16. CSCc1c(C)nc2c(OCc3ccccc3)cccn12  29%
17. CCSCc1c(C)nc2c(OCc3ccccc3)cccn12  36%
18. Cc1nc2c([S+]([O-])Cc3ccccc3)cccn2c1CC#N (configuration not stated)  37%
19. Cc1nc2c(OCc3ccccc3)cccn2c1CCC#N  40%
20. Cc1nc2c(OCc3ccccc3)cccn2c1C(N)=O  42%
21. Cc1nc2c(C[S+]([O-])c3ccccc3)cccn2c1C (configuration not stated)  42%
22. Cc1nc2c(OCc3cccnc3)cccn2c1CC#N  46%
23. Cc1nc2c(OCc3ccncc3)cccn2c1CC#N  51%
24. Cc1nc2c(OCc3ccccn3)cccn2c1CC#N  56%
25. CC(=O)c1c(C)nc2c(OCc3ccccc3)cccn12  57%
26. Cc1nc2c(OCc3ccccc3)cccn2c1C(C)(C)C#N  57%
27. Cc1nc2c(OCc3ccccc3)cccn2c1CS(C)(=O)=O  61%
28. Cc1nc2c(OCc3ccccc3)cccn2c1CC1=NCCN1  69%
29. Cc1nc2c(OCc3ccccc3)cccn2c1CC(=N)N  79%
